Source: ChEMBL document CHEMBL1121400, “Quantitative structure--activity correlations of rifamycins as inhibitors of viral RNA-directed DNA polymerase and mammalian alpha and beta DNA polymerases” (J Med Chem, 1980)

Experiments:
[1] = molecular target: Gag-Pol polyprotein (Woolly monkey sarcoma virus) (UniProt P03359); experiment: Inhibition of simian sarcoma virus reverse transcriptase
Procedure, shortened: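 SSV-1 RNA-dependent DNA polymerase purified from tissue culture fluid of 71 AP1 cells. 50 µL reaction containing 20% glycerol, 1 mM DTT, BSA, Tris-HCl pH 7.5, MnCl2, KCl, NaF, [3H]dGTP and poly(2'-O-methylC)·d(pG)12-18. Compound in Me2SO is mixed with enzyme on ice for 10 min before the cocktail is added, then incubated 45 min at 37 °C. Radioactivity in product; 50% inhibitory concentration from triplicate dose–response curves spanning 10^-3 to 10^-7 M.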

[2] = molecular target: DNA polymerase beta (Mus musculus) (UniProt Q8K409); experiment: The logarithm of the reciprocal of the concentration which produces 50% inhibition of mammalian beta DNA polymerase.
Procedure, shortened: (§1)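 Mammalian α or β DNA polymerase in 100 µL reaction: enzyme in 50% glycerol, 1 mM DTT, 0.5 M KCl, Tris-HCl pH 7.5; Me2SO compound; cocktail with MnCl2, NaF, [3H]dGTP, poly(2'-O-methylC)·d(pG)12-18 template. Compound added first, then enzyme, then cocktail; 45 min at 37 °C. Product radioactivity, background-corrected against Me2SO controls; 50% concentration from triplicate five-dose curves, 10^-3–10^-7 M, expressed as log(1/C).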

[3] = The logarithm of the reciprocal of the concentration which produces 50% inhibition of mammalian alpha DNA polymerase.; procedure, shortened: as §1
[4] = Partition coefficient (logP); conditions: octanol/water, logP
Gag-Pol polyprotein = Gag-Pol polyprotein (Woolly monkey sarcoma virus, UniProt P03359); experiment: Ability to inhibit simian sarcoma virus reverse transcriptase
Procedure, shortened: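 Purified SSV-1 RNA-dependent DNA polymerase from 71 AP1 culture fluids, in 20% glycerol, 1 mM dithiothreitol, 1 mg/mL BSA and 50 mM Tris-HCl pH 7.5, was held 10 min on ice with inhibitor in Me2SO. Mn2+/[3H]dGTP cocktail with poly(2'-O-methylcytidylic acid)·d(pG)12-18 template was added, then 45 min at 37 °C. Background-corrected triplicate dose series; the 50% inhibition concentration was extrapolated.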

[5] = Ability to inhibit mouse alpha DNA polymerase
Procedure, shortened: (§2)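 Enzyme in 50% glycerol, 1 mM dithiothreitol, 0.5 M KCl and 50 mM Tris-HCl pH 7.5 was premixed with inhibitor in 100% Me2SO and held on ice 10 min. Cocktail (MnCl2, KCl, NaF, BSA, [3H]dGTP, poly(2'-O-methylcytidylic acid)·d(pG)12-18) was then added. Incubation was 45 min at 37 °C.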

DNA polymerase beta = DNA polymerase beta (Mus musculus, UniProt Q8K409); experiment: Ability to inhibit mouse beta DNA polymerase; procedure, shortened: as §2

Gag-Pol polyprotein (Woolly monkey sarcoma virus), sequence (P03359 whole entry): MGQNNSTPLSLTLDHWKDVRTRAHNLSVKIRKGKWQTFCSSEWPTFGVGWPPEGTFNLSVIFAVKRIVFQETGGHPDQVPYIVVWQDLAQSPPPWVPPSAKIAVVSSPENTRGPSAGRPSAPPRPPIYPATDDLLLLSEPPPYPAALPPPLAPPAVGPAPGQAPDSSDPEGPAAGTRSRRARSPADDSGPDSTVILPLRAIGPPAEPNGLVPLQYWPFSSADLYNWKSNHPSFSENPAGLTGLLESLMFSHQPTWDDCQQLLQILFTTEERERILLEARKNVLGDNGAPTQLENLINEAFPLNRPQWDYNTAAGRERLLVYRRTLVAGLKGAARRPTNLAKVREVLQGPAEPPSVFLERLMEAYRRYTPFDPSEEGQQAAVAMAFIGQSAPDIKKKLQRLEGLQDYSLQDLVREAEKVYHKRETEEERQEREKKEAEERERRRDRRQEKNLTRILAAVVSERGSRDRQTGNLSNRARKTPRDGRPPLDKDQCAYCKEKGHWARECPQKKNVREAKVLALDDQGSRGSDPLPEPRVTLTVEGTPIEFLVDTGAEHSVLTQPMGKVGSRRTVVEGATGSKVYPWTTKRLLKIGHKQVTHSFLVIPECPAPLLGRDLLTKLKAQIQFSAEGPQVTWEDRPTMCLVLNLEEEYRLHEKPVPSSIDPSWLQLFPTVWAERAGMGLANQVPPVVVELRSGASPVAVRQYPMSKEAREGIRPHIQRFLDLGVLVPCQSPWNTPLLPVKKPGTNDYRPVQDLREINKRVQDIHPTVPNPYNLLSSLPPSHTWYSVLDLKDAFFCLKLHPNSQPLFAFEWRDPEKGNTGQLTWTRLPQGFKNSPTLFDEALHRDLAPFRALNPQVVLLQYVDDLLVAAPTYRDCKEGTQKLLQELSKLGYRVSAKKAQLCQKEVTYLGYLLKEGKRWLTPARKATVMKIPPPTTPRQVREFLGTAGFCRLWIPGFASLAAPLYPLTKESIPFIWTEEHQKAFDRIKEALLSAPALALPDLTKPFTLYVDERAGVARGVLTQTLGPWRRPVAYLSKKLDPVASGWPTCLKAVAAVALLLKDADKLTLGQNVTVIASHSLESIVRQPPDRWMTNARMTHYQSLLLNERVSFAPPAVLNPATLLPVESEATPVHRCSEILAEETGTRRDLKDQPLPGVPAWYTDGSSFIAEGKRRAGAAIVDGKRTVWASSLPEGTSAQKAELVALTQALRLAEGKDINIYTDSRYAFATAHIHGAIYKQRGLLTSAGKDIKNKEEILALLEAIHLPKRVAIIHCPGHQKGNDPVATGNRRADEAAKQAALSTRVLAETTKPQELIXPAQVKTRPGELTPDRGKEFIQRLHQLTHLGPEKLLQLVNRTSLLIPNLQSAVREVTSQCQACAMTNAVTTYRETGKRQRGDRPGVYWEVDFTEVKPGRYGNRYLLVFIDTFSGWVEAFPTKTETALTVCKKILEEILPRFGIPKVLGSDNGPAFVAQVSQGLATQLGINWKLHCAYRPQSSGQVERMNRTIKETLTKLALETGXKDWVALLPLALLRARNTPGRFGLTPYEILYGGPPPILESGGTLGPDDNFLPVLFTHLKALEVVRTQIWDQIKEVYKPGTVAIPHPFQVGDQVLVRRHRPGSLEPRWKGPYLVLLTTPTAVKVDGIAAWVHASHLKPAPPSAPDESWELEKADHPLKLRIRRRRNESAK
Gag-Pol polyprotein, sequence (P03359 642-1310 limits assumed): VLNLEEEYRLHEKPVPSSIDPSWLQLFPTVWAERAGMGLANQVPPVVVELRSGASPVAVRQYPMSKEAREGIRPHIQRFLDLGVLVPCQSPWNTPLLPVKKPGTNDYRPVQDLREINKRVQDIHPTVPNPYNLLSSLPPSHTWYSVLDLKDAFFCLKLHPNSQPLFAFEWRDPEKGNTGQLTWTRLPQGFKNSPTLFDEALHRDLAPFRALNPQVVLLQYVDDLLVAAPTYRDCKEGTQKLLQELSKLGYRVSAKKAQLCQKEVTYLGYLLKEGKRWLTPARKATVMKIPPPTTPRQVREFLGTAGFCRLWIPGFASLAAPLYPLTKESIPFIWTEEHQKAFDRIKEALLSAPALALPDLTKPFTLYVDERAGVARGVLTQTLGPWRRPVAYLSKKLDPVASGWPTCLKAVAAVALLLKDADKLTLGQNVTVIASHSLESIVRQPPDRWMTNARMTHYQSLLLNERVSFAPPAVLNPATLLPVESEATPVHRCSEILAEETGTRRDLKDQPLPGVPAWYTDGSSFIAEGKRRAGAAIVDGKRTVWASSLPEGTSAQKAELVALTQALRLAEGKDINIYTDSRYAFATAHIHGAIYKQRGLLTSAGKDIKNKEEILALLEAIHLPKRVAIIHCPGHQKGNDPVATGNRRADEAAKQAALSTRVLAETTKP

Structure (SMILES)	Log 1/C [1]	Log 1/C [2]	Log 1/C [3]	logP [4]	IC50 (Gag-Pol polyprotein)	IC50 [5]	IC50 (DNA polymerase beta)	IC50 (Gag-Pol polyprotein; read-out: IC50)	IC50 (DNA polymerase beta; read-out: IC50)
COC1/C=C/OC2(C)Oc3c(C)c(O)c4c(O)c(c(CN5CCNCC5)cc4c3C2=O)NC(=O)/C(C)=C\C=C\C(C)C(O)C(C)C(O)C(C)C(OC(C)=O)C1C (stereo unspecified)	2.84	2.38	2.52	1.76	0.00145 M l-1	0.003 M l-1	0.0042 M l-1		
CCCCCCCCO/N=C/c1cc2c3c4c(C)c(O)c2c(O)c1NC(=O)/C(C)=C\C=C\C(C)C(O)C(C)C(O)C(C)C(OC(C)=O)C(C)C(OC)/C=C/OC(C)(O4)C3=O (stereo unspecified)	6	4.89	4.94	5.2		0.000015 M l-1		1 µM	13 µM
COC1/C=C/OC2(C)Oc3c(C)c(O)c4c(O)c(c(/C=N/N5CCCC5)cc4c3C2=O)NC(=O)/C(C)=C\C=C\C(C)C(O)C(C)C(O)C(C)C(OC(C)=O)C1C (stereo unspecified)	4.77	3.62	3.62	2.75		0.00024 M l-1	0.00024 M l-1	17 µM	
COC1/C=C/OC2(C)Oc3c(C)c(O)c4c(O)c(c(/C=N/OC(c5ccccc5)c5ccccc5)cc4c3C2=O)NC(=O)/C(C)=C\C=C\C(C)C(O)C(C)C(O)C(C)C(OC(C)=O)C1C (stereo unspecified)	5.6	5	4.62	4.96		0.000024 M l-1		2.5 µM	10 µM
COC1/C=C/OC2(C)Oc3c(C)c(O)c4c(O)c(c(/C=N/NC5CCCCCCCCCCCCCC5)cc4c3C2=O)NC(=O)/C(C)=C\C=C\C(C)C(O)C(C)C(O)C(C)C(OC(C)=O)C1C (stereo unspecified)	6.07	4.82	4.94	6.78		0.0000115 M l-1		0.85 µM	15 µM
COC1/C=C/OC2(C)Oc3c(C)c(O)c4c(O)c(c(/C=N/N5CCCCCCCCCC5)cc4c3C2=O)NC(=O)/C(C)=C\C=C\C(C)C(O)C(C)C(O)C(C)C(OC(C)=O)C1C (stereo unspecified)	5.18	4.65	4.51	4.05		0.000031 M l-1		6.6 µM	22 µM
COC1/C=C/OC2(C)Oc3c(C)c(O)c4c(O)c(c(C=O)cc4c3C2=O)NC(=O)/C(C)=C\C=C\C(C)C(O)C(C)C(O)C(C)C(OC(C)=O)C1C (stereo unspecified)	2.99	2.99	2.99	0.13		0.000102 M l-1	0.000104 M l-1	17 µM	
COC1/C=C/OC2(C)Oc3c(C)c(O)c4c(O)c(c(/C=N/Nc5ccc([N+](=O)[O-])cc5[N+](=O)[O-])cc4c3C2=O)NC(=O)/C(C)=C\C=C\C(C)C(O)C(C)C(O)C(C)C(OC(C)=O)C1C (stereo unspecified)	5.26	4.3	4.35	3.81		0.000045 M l-1		5.4 µM	50 µM
